# Hits are enriched below; roughly 1.3% of the tested compounds scored in any of these assays.
# HKDC1 inhibitor: HKDC1 hexokinase inhibitors, primary screen, biochemical, fluorescence, uHTS; recombinant HKDC1, G6PDH/diaphorase resazurin coupled fluorescence; inhibition, % at 20 µM; actives 0.16% (n = 340,000);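 active = inhibition above about 35% when tested at 20 µM, limit read from the data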;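 note: plate controls were DMSO wells with enzyme for no effect and DMSO wells lacking enzyme for full effect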
#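 Test system: recombinant HKDC1 (HK5) hexokinase enzyme, produced in-house; Amount: enzyme 5 µg/mL final; Buffer or medium: Tris pH 8.0 buffer with MgCl2, Tween-20, BSA, BME; Reagent: glucose and ATP substrates; Doses: 20 µM test compound, 1% DMSO; Incubation: 90 min reaction incubation at room temperature, dark; Detection: resorufin fluorescence at 613 nm.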
# Diaphorase act: compounds boosting diaphorase resazurin reduction – biochemical, uHTS, resorufin fluorescence, counter-screen for diaphorase-coupled primary assays, primary screen; Diaphorase/resazurin coupled assay, 16 min; active compounds read high; 1 = vehicle wells, 0 = NADH-free wells; activation factor at 20 µM; actives 0.005% (n = 190,000);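 active = diaphorase activity raised at least twofold by the compound at 20 µM; inactive = activation factor below 2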
#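 Measured by – red resorufin fluorescence at 544/590 nm excitation/emission · Test system – Clostridium kluyveri diaphorase, purified enzyme · Incubation – reaction time 16 min, room temperature · Buffer or medium – 50 mM HEPES pH 7.4 with 4.542 mM MgCl2, 0.005% Tween 20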
# PfGluPho inh: PfG6PD enzyme inhibitors, primary screen, biochemical, fluorescence intensity, uHTS | glucose-6-phosphate dehydrogenase-6-phosphogluconolactonase (Plasmodium falciparum 3D7) | PfGluPho enzyme, NADPH resazurin-diaphorase fluorescence | inhibition, % at 20 µM | actives 0.78% (n = 350,000) | AID 504690, 2011;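 active = inhibition reaching at least a set limit at 20 µM in the primary screen, cut at about 59% in these data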;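 note: 0% = DMSO wells with substrate and 100% = DMSO wells lacking glucose-6-phosphate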
# Diaph inh CS: diaphorase inhibitors and chemical oxidizers, primary screen, counter-screen for diaphorase-coupled primary assays, biochemical, uHTS, resorufin fluorescence | actives 0.69% (n = 190,000) | AID 1217, 2008 | inhibition, % at 20 µM | diaphorase resazurin-to-resorufin fluorescence, NADH, 16 min; bacterial (C. kluyveri) enzyme, not human;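 active = primary screen inhibition at 20 µM above a set limit, cut at about 50% in these data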;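 note: plate controls were DMSO with full reaction for no effect and wells lacking NADH for full effect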
#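 System: Diaphorase enzyme from Clostridium kluyveri | Amount: Enzyme working solution with 0.14 U/mL diaphorase | Benchmarks: No-NADH positive control and DMSO neutral control | Signal: Fluorescence of resorufin formed from resazurin, Ex 544/Em 590 nm | Schedule: 16-min room-temperature incubation before reading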
# G6PDH counter: L. mesenteroides G6PDH inhibitors, counter-screen for G6PDH-coupled screening assays, biochemical, Leuconostoc mesenteroides enzyme; Purified L. mesenteroides G6PDH, diaphorase/resazurin coupled fluorescence, 45 min; AID 1020, 2008; inhibition, % at 5 µM; actives 0.12% (n = 200,000); glucose-6-phosphate dehydrogenase [Leuconostoc mesenteroides]; in the data active = inhibition above about 50%
# HKDC1 act conf: HKDC1 hexokinase activators, confirmation, biochemical, single concentration. shares compounds with HKDC1 inhibitor. recombinant HKDC1, G6PDH/diaphorase resazurin fluorescence; active compounds read low. inhibition, % at 20 µM. actives 14% (n = 740);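 active = inhibition at or below a set negative limit, negative inhibition meaning the enzyme was activated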
# Starred values were filed as active, the others as inactive; x = no result shown.
SMILES,HKDC1 inhibitor,Diaphorase act,PfGluPho inh,Diaph inh CS,G6PDH counter,HKDC1 act conf
COc1ccc(CNS(=O)(=O)c2c(C(=O)N3CCCCCC3)c(C)n(C)c2C)cc1,1,x,-2,x,x,x
C[C@@H]1CN([C@@H](C)CO)C(=O)CCCn2cc(nn2)CO[C@H]1CN(C)S(=O)(=O)c1ccccc1F,x,x,-3,x,x,x
Cc1onc(-c2ccccc2)c1C(=O)NNC(=S)NC(=O)c1ccc(Br)cc1,-51,0.6,-35,40,-16,-57*
COc1ccc(-c2oc(NC(=O)CCl)c(C#N)c2-c2ccc(OC)cc2)cc1,46*,0.8,-30,21,2,21
Cc1cc(C(=O)OC(C)C(=O)NC2CCCCC2C)c2ccccc2n1 (stereo not drawn),x,x,4,x,x,x
O=C(/C=C/Sc1ccccc1)c1ccccc1,36*,1,25,3,2,2
Cc1ccc(Nc2n[nH]c(=S)s2)cc1,x,x,44,x,x,x
O=C(CN1C(=O)c2ccccc2C1=O)Nc1ccccc1,-6,x,-5,x,x,x
Cc1cccc(-n2c3nc(=O)[nH]c(=O)c-3cc3cc([N+](=O)[O-])ccc32)c1,42*,0.5,31,53*,3,47
COc1ccc(-n2cccc2/C=C2\C(=N)N3N=C(c4ccco4)SC3=NC2=O)cc1,35*,0.3,-13,74*,-2,-9
CC(=O)n1cc(N(C(=O)CCl)c2ccc([N+](=O)[O-])cc2)c2ccccc21,48*,x,0,x,x,41
CCN(CC)c1ccc(N2C(=NC(=O)C3CC3)SC3CS(=O)(=O)CC32)cc1 (stereo not drawn),-2,x,3,x,x,x
CC(=O)Nc1ccc(S(=O)(=O)Nc2cccc3cccnc23)cc1,7,x,-7,x,x,x
COc1ccc(C(=O)C2CCCN(C(=O)c3csc(SC)n3)C2)cc1F (stereo not drawn),x,x,16,x,x,x
Cc1onc(-c2ccccc2)c1C(=O)N/N=C(\N)COc1ccc(Cl)cc1,-23,0.9,-23,14,-11,x
CC(CCCCCCCCC(=O)O)N(CCO)C(=O)OC(C)(C)C (stereo not drawn),-3,x,-16,x,x,x
O=C(NCc1cccc(Cl)c1)c1ccc(S(=O)(=O)N2CCCCC2)cc1,x,x,6,x,x,x
CCN(C(=O)CSc1nc2n[nH]c(C)c2c(=N)n1-c1ccc(Cl)c(C)c1)c1cccc(C)c1,1,x,8,x,x,x
COc1ccc(OC(=O)N2C/C(=C/c3ccccc3)C(=O)/C(=C\c3ccccc3)C2)cc1,36*,x,14,x,x,2
O=C(CNC(=O)/C=C/c1ccco1)N=Nc1c(O)[nH]c2ccccc12,51*,x,28,x,x,39
O=C(O)c1ccc(N2C(=O)/C(=C/c3ccc(-c4ccc([N+](=O)[O-])cc4)o3)C=C2c2ccccc2)cc1,43*,0.4,25,57*,2,1
O=C(O)COc1ccc(/C=N/NC(=O)c2ccc(-c3csc(Nc4ccc(Cl)cc4)n3)cc2)cc1,76*,x,30,x,x,24
Cc1ccc(N=Nc2ccc(O)c3ncccc23)cc1C,-43,0.9,-20,14,9,-40*
Cc1[nH]n(-c2ccccc2)c(=O)c1/C=N/Nc1nncc(-c2ccccc2)n1,-47,0.9,-30,6,-12,-61*
O=C(O)c1ccc(NC2=C(Cl)C(=O)c3ccccc3C2=O)cc1,-131,x,-89,x,x,-94*
O=C(O)c1cc(S(=O)(=O)N2CCOCC2)ccc1N1CCCCC1,-2,1,-8,3,3,x
O=C(CSc1nnc(NC2CC2)s1)NN1C(=O)NC2(CCCCC2)C1=O,-5,x,2,x,x,x
CCN1/C(=C/c2ccc3cc(C)ccc3[n+]2CC)Sc2ccccc21,-27,1.3,-11,-27,-1,x
Cc1nccn1CCCNC(=O)C1CCC(=O)N(Cc2ccccc2F)C1 (stereo not drawn),-3,x,1,x,x,x

# Bioassay records (PubChem BioAssay)
